Data from ChEMBL document CHEMBL2311344, “Development of an in vivo active, dual EP1 and EP3 selective antagonist based on a novel acyl sulfonamide bioisostere” (Bioorg Med Chem Lett, 2013).
Calls of active or inactive are those of the source. The calls are words filed in the database; no cut-off is given here.

Assays:
[1] = biological target: Prostaglandin E2 receptor EP2 subtype (Mus musculus, UniProt Q62053); experiment: Antagonist activity at mouse EP2 receptor
Summary of the method: (§1)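 Affinity at mouse EP2, EP3 and EP4 is given as pKI. Signalling through mouse TP is given as pIC50. Mean ± SEM of at least three independent experiments, each run in triplicate.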

[2] = biological target: Prostaglandin E2 receptor EP4 subtype (Mus musculus, UniProt P32240); experiment: Antagonist activity at mouse EP4 receptor; summary of the method: as §1
Sequence of Prostaglandin E2 receptor EP4 subtype (P32240 whole entry): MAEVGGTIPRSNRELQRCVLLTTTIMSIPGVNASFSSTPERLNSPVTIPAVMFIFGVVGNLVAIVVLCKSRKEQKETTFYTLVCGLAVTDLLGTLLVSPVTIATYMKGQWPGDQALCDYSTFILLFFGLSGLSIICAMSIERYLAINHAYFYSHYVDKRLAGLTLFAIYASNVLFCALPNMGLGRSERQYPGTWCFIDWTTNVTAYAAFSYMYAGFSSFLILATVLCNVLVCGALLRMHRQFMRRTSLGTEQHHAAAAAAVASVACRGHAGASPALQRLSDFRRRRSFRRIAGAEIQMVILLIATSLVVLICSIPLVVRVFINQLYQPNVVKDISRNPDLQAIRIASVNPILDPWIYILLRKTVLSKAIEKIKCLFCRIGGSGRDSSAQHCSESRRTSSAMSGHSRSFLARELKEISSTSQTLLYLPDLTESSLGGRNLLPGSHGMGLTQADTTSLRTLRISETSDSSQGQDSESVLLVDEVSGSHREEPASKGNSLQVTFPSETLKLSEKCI

[3] = biological target: T1, Prostaglandin E2 receptor EP1 subtype (Mus musculus, UniProt P35375); experiment: Antagonist activity at mouse EP1 receptor expressed in CHOK1 cells assessed as inhibition of 17PTPGE2-induced calcium influx; assay type: functional, cell-based, CHO-K1
T1 sequence (P35375 whole entry): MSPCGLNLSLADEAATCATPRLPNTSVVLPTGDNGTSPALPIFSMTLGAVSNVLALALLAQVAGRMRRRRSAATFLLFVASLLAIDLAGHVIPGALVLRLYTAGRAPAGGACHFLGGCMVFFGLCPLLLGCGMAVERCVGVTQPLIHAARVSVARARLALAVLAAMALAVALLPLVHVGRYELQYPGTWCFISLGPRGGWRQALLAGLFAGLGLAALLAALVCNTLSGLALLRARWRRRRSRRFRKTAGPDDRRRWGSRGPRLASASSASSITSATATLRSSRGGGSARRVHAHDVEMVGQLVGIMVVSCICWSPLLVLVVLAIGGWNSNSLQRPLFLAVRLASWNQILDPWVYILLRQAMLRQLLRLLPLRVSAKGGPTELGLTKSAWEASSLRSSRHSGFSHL
Summary of the method: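 CHOk1 cells expressing mouse EP1 were treated with six antagonist concentrations, then challenged with a concentration range of the EP1 agonist 17-phenyl-ω-trinor PGE2. pKD/KD came from transformed Schild regression of the concentration-response curves. Mean ± SEM of at least two independent experiments, each in duplicate.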

[4] = biological target: T2, Prostaglandin E2 receptor EP3 subtype (Mus musculus, UniProt P30557); experiment: Antagonist activity at mouse EP3 receptor; summary of the method: as §1
T2 sequence (P30557 whole entry): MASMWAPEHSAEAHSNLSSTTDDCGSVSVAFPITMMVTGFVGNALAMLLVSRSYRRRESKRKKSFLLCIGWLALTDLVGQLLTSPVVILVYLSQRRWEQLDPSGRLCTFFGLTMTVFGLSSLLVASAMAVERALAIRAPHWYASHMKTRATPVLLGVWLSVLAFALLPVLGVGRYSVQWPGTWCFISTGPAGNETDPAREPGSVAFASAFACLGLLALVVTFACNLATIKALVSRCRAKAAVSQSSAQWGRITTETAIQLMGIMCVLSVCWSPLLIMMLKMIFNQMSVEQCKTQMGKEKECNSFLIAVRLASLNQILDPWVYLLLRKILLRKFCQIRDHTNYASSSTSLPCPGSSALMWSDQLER

Thromboxane A2 receptor = biological target: T3, Thromboxane A2 receptor (Mus musculus, UniProt P30987); experiment: Antagonist activity at mouse TP receptor; summary of the method: as §1
T3 sequence (P30987 whole entry): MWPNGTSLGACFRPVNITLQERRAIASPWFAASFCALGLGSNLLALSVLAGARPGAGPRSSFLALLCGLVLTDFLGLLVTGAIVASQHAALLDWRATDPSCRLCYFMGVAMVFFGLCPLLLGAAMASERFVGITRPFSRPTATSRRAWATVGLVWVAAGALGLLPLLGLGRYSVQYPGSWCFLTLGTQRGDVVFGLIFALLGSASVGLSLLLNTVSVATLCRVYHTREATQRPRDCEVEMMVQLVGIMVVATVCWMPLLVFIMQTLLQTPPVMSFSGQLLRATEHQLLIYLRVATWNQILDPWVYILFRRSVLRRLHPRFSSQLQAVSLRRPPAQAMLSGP

[5] = Volume of distribution at steady state in mouse at 1 mg/kg, iv; assay type: ADME, organism-based; parameters: dose 1 mg/kg, route intravenous; conditions: in vivo, read-out: Vdss
Summary of the method: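 Mouse plasma pharmacokinetics after a single intravenous 1 mg/kg dose. Systemic plasma clearance and volume of distribution predicted at steady state were derived from the IV data. A separate oral arm at 10 mg/kg was used for bioavailability.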

[6] = Plasma clearance in mouse at 1 mg/kg, iv; assay type: ADME, organism-based; parameters: dose 1 mg/kg, route intravenous
Summary of the method: (§2)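 Mice were dosed IV at 1 mg/kg or orally at 10 mg/kg. From plasma, the following were derived: systemic plasma clearance, Vss, t1/2 and oral bioavailability (%F).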

[7] = Oral bioavailability in mouse at 10 mg/kg; assay type: ADME, organism-based; conditions: in vivo; summary of the method: as §2
Plasma = experiment: Fraction unbound in mouse plasma; assay type: ADME, cell-free
[8] = Half life in mouse at 1 mg/kg, iv; assay type: ADME, organism-based; parameters: dose 1 mg/kg, route intravenous; conditions: in vivo
Summary of the method: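 Single intravenous dose of 1 mg/kg given to mice. Half-life was derived from systemic plasma levels. Plasma clearance (CLp) and steady-state volume of distribution (Vss) came from the same study. A separate 10 mg/kg oral arm was run for bioavailability.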

[9] = Drug metabolism in mouse liver microsomes assessed as esterase-mediated hydrolysis; assay type: ADME, Microsome
[10] = Drug metabolism in mouse liver microsomes assessed as cytochrome P450-mediated oxidation; assay type: ADME, Microsome
[11] = biological target: T4, Prostaglandin E2 receptor EP1 subtype (Mus musculus) (UniProt P35375); experiment: Antagonist activity at mouse EP1 receptor expressed in CHOK1 cells assessed as inhibition of 17PTPGE2-induced calcium influx at >100 uM; assay type: functional, cell-based; conditions: CHO-K1
T4 sequence (whole entry): T1 sequence (P35375 whole entry)

[12] = Drug metabolism in mouse liver microsomes assessed as esterase-mediated sulfonamide hydrolysis; assay type: ADME, Microsome
[13] = Drug metabolism in mouse liver microsomes assessed as cytochrome P450-mediated methylene linker oxidation; assay type: ADME, Microsome
Mus musculus [14] = experiment: Antihypertensive activity in mouse assessed as effect on phenylephrine-induced vasopressor activity at 5 mg/kg, sc administered 2 hrs prior to phenylephrine-challenge; assay type: functional, organism-based; parameters: dose 5 mg/kg
Summary of the method: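 In the same anesthetized, carotid/jugular-cannulated mouse preparation, phenylephrine 10 μg/kg was given as an IV bolus 2 h after 5 mg/kg sc pretreatment. The change in arterial pressure served as the non-EP vasoconstriction control.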

Mus musculus [15] = experiment: Cmax in mouse at 5 mg/kg, sc; assay type: ADME, organism-based; parameters: dose 5 mg/kg, route subcutaneous; conditions: in vivo
Summary of the method: (§3)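 Subcutaneous dose of 5 mg/kg in mice (n = 3). Plasma sampled intermittently to build a concentration-time profile. Cmax, tmax and AUC were taken from that profile.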

Mus musculus [16] = experiment: Tmax in mouse at 5 mg/kg, sc; assay type: ADME, organism-based; parameters: dose 5 mg/kg, route subcutaneous; conditions: in vivo; summary of the method: as §3
[17] = Drug metabolism in mouse liver microsomes assessed as cytochrome P450-mediated benzylic oxidation; assay type: ADME, Microsome
Mus musculus [18] = experiment: AUC in mouse at 5 mg/kg, sc; assay type: ADME, organism-based, Plasma; parameters: dose 5 mg/kg, route subcutaneous; conditions: in vivo; summary of the method: as §3
Mus musculus [19] = experiment: Antihypertensive activity in mouse assessed as sulprostone-induced mean arterial pressure at 5 mg/kg, sc administered 2 hr prior to sulprostone-challenge (reference value: 53.3 +/- 2.3 mmHg); assay type: functional, Artery; conditions: route subcutaneous
Summary of the method: (§4)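 Mice were anesthetized, with the left common carotid artery and right jugular vein cannulated. Arterial pressure was recorded directly via the carotid catheter. Test agent or vehicle was given 5 mg/kg sc. After 2 h, an IV bolus went through the jugular catheter: 20 μg/kg 17-phenyl-ω-trinor PGE2 (EP1) or 10 μg/kg sulprostone (EP3). Read-out was change in MAP. n = 3 per group; two-tailed Student's t test.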

Mus musculus [20] = experiment: Antihypertensive activity in mouse assessed as 17PTPGE2-induced mean arterial pressure at 5 mg/kg, sc administered 2 hr prior to 17PTPGE2-challenge (reference value: 50.3 +/- 5.5 mmHg); assay type: functional, Artery; conditions: route subcutaneous; summary of the method: as §4

Sequence of Prostaglandin E2 receptor EP2 subtype (Q62053 whole entry): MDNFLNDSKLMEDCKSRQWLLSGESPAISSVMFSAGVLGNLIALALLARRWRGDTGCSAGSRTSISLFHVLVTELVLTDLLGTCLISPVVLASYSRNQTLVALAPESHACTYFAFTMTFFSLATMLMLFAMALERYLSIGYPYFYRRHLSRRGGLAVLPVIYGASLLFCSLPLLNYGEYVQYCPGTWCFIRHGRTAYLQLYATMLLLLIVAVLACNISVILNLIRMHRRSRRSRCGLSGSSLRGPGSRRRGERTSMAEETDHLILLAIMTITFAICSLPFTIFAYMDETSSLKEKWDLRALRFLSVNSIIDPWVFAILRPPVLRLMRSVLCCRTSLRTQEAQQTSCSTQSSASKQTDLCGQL

SMILES | Ki [1] | Ki [2] | Kd ([3]; read-out: Kd) | Ki [4] | pIC50 (Thromboxane A2 receptor) | other results
CCC(C)NC(=O)c1cccc(Cc2cc(Cl)ccc2OCc2ccc(Cl)cc2F)n1 (stereo not drawn) | > 1000 nM | > 1000 nM | 1380 nM | > 1000 nM | < 6 | –
NC(=O)c1cccc(Cc2cc(Cl)ccc2OCc2ccc(Cl)cc2F)n1 | > 1000 nM | > 1000 nM | 2630 nM | > 1000 nM | < 6 | –
O=C(O)c1cccc(Cc2cc(Cl)ccc2OCc2ccc(Cl)cc2F)n1 | 1740 nM | > 1000 nM | 47.9 nM | > 1000 nM | – | Vd [5]: 0.9 L/kg; clearance [6]: 59.2 mL/min/kg; bioavailability [7]: 13.8%; Fu (Plasma): 0.005; half-life [8]: 1.08 h
Cc1ccc(S(=O)(=O)NC(=O)c2cccc(Cc3cc(Cl)ccc3OCc3ccc(Cl)cc3F)n2)cc1 | > 1000 nM | > 1000 nM | 214 nM | > 1000 nM | < 6 | –
O=C(NS(=O)(=O)c1ccc(Cl)c(Cl)c1)c1cccc(Cc2cc(Cl)ccc2OCc2ccc(Cl)cc2F)n1 | > 1000 nM | > 1000 nM | 214 nM | 66.1 nM | < 6 | –
CCN(CC)C(=O)c1cccc(Cc2cc(Cl)ccc2OCc2ccc(Cl)cc2F)n1 | > 1000 nM | > 1000 nM | 447 nM | > 1000 nM | < 6 | –
O=C(c1cccc(Cc2cc(Cl)ccc2OCc2ccc(Cl)cc2F)n1)N1CCCC1 | > 1000 nM | > 1000 nM | 15800 nM | > 1000 nM | < 6 | –
O=C(NS(=O)(=O)c1cc(Cl)ccc1Cl)c1cccc(Cc2cc(Cl)ccc2OCc2ccc(Cl)cc2F)n1 | > 1000 nM | > 1000 nM | 53.7 nM | 204 nM | < 6 | Kd ([3]; read-out: pKd (converted)): 56.2 nM
O=C(NC1CC2CCC1C2)c1cccc(Cc2cc(Cl)ccc2OCc2ccc(Cl)cc2F)n1 (stereo not drawn) | > 1000 nM | > 1000 nM | 2190 nM | > 1000 nM | < 6 | –
O=C(NC1CCC1)c1cccc(Cc2cc(Cl)ccc2OCc2ccc(Cl)cc2F)n1 | > 1000 nM | > 1000 nM | 912 nM | > 1000 nM | < 6 | –
CC(C)CNC(=O)c1cccc(Cc2cc(Cl)ccc2OCc2ccc(Cl)cc2F)n1 | > 1000 nM | > 1000 nM | 302 nM | 214 nM | < 6 | Drug metabolism [9]: Active; Fu (Plasma): 0.01; Drug metabolism [10]: Active
CCCS(=O)(=O)NC(=O)c1cccc(Cc2cc(Cl)ccc2OCc2ccc(Cl)cc2F)n1 | > 1000 nM | > 1000 nM | – | > 1000 nM | < 6 | Activity [11]: inactive
CC(C)(C)NC(=O)c1cccc(Cc2cc(Cl)ccc2OCc2ccc(Cl)cc2F)n1 | > 1000 nM | > 1000 nM | 4360 nM | > 1000 nM | < 6 | –
O=C(NS(=O)(=O)c1ccc(Cl)cc1)c1cccc(Cc2cc(Cl)ccc2OCc2ccc(Cl)cc2F)n1 | > 1000 nM | > 1000 nM | 40.7 nM | 107 nM | < 6 | Drug metabolism [12]: Active; Drug metabolism [13]: Active; Activity (Mus musculus [14]): inactive; Cmax (Mus musculus [15]): 504 nM; Tmax (Mus musculus [16]): 2 h; Drug metabolism [17]: Active; AUC (Mus musculus [18]): 7.508 µM·h; Activity (Mus musculus [19]): 32 mmHg; Fu (Plasma): 0.004; Activity (Mus musculus [20]): 27 mmHg
O=C(NCC1CC1)c1cccc(Cc2cc(Cl)ccc2OCc2ccc(Cl)cc2F)n1 | > 1000 nM | > 1000 nM | 549 nM | > 1000 nM | < 6 | –
